Experimental data: ChEMBL document CHEMBL4680130, “Substituted 4-phenylthiazoles: Development of potent and selective A, A and dual A/A adenosine receptor antagonists” (Eur J Med Chem, 2020)

Legend:
Adenosine receptor A2b = target: T1, Adenosine receptor A2b (Homo sapiens, UniProt P29275); experiment: Displacement of [3H]PSB-603 from human adenosine receptor A2B expressed in CHO cell membranes incubated for 75 mins by radioligand competition assay; design: species or system Cell membrane
T1 sequence (P29275 whole entry): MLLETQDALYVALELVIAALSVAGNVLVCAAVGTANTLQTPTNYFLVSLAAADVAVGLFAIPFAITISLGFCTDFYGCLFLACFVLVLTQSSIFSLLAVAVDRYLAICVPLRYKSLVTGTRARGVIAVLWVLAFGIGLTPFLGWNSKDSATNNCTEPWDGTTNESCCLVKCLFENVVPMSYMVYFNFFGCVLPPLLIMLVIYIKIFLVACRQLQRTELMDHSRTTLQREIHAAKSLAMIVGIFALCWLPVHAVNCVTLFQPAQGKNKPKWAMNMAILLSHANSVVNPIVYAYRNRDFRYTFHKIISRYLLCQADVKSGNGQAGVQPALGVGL

Adenosine receptor A3 [1] = target: T2, Adenosine receptor A3 (Homo sapiens, UniProt P0DMS8); experiment: Displacement of [3H]PSB-11 from human adenosine receptor A3 expressed in CHO cell membranes incubated for 60 mins by radioligand competition assay; design: species or system Cell membrane
T2 sequence (P0DMS8 whole entry): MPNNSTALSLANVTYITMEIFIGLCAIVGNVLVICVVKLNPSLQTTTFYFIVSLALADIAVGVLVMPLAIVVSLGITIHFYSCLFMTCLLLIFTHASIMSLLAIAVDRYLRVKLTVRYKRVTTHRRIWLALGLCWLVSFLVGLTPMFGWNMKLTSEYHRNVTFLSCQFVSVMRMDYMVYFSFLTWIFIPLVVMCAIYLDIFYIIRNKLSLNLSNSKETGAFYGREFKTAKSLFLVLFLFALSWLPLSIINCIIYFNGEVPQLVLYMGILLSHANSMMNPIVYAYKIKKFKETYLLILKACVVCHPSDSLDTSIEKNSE

Adenosine receptor A2a [2] = target: Adenosine receptor A2a (Rattus norvegicus, UniProt P30543); experiment: Displacement of [3H]MSX2 from adenosine receptor A2A in rat brain striatum membranes incubated for 30 mins by radioligand competition assay; format: cell membranes, Cell membrane
Sequence of Adenosine receptor A2a (Rattus norvegicus, UniProt P30543) (P30543 whole entry): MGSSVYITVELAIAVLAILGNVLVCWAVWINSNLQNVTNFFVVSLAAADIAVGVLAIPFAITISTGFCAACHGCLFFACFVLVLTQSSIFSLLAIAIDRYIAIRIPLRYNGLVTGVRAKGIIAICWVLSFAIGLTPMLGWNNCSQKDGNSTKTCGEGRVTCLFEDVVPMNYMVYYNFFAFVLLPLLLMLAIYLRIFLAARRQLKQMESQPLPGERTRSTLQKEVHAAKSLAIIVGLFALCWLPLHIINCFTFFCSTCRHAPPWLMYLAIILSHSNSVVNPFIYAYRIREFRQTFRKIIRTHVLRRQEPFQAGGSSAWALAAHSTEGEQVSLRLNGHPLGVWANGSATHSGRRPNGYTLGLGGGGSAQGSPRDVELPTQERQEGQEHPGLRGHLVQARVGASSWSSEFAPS

Adenosine receptor A1 [3] = target: T3, Adenosine receptor A1 (Rattus norvegicus, UniProt P25099); experiment: Displacement of [3H]CCPA from adenosine receptor A1 in rat brain cortex membranes incubated for 90 mins by radioligand competition assay; format: cell membranes, Cell membrane
T3 sequence (P25099 whole entry): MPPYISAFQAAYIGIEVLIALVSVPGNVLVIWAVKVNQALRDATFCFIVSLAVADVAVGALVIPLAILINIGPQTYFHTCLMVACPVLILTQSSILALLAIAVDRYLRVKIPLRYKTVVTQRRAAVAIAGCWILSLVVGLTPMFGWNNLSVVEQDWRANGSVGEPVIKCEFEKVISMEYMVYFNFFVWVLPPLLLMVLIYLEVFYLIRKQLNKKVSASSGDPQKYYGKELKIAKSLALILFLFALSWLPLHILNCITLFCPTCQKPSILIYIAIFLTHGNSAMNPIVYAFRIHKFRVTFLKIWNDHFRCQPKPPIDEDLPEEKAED

Adenosine receptor A3 [4] = target: T4, Adenosine receptor A3 (Rattus norvegicus, UniProt P28647); experiment: Displacement of [3H]NECA from rat adenosine receptor A3 expressed in CHO cell membranes incubated for 60 mins by radioligand competition assay; design: species or system Cell membrane
T4 sequence (P28647 whole entry): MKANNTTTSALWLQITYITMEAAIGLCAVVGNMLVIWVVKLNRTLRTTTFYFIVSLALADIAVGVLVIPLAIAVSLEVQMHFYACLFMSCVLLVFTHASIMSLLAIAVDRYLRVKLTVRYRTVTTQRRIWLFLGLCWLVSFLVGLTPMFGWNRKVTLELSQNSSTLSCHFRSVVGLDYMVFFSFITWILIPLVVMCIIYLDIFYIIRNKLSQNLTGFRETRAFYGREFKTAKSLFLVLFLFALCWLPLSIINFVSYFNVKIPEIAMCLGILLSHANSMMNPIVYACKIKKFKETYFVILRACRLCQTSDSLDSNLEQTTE

Adenosine receptor A2a [5] = target: T5, Adenosine receptor A2a (Homo sapiens, UniProt P29274); experiment: Displacement of [3H]MSX2 from human adenosine receptor A2A expressed in HEK293 cell membranes at 0.1 uM incubated for 30 mins by radioligand competition assay relative to control; conditions: Cell membrane
T5 sequence (P29274 whole entry): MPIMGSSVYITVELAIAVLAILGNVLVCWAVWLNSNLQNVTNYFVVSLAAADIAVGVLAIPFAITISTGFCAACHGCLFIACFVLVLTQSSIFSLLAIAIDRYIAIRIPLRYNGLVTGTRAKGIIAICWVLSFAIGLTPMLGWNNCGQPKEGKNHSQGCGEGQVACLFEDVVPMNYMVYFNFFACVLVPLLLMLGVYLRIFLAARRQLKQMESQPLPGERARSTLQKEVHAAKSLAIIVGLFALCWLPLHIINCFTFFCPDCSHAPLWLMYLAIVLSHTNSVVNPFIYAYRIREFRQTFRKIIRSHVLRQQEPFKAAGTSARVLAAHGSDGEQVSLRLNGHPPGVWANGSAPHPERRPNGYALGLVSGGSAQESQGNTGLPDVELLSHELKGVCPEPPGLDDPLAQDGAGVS
Outline: (§1)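 A2A binding, [3H]MSX-2 1.0 nM. Membranes: rat brain striatum, or HEK293 cells expressing human A2A. Adenosine deaminase preincubation 20 min, then 30 min at rt in 50 mM Tris-HCl pH 7.4 with 2.5% DMSO. Nonspecific binding defined by 50 µM NECA. GF/B filtration, scintillation counting. Single-concentration percent inhibition, ≥3 experiments in duplicate or triplicate.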

[6] = target: Adenosine receptor A2a (Rattus norvegicus) (UniProt P30543); experiment: Displacement of [3H]MSX2 from adenosine receptor A2A in rat brain striatum membranes at 0.1 uM incubated for 30 mins by radioligand competition assay relative to control; conditions: Cell membrane; outline: as §1
Sequence of Adenosine receptor A2a (Rattus norvegicus) (P30543 whole entry): as the sequence (P30543 whole entry) above

[7] = target: T6, Adenosine receptor A1 (Rattus norvegicus) (UniProt P25099); experiment: Displacement of [3H]CCPA from adenosine receptor A1 in rat brain cortex membranes at 0.1 uM incubated for 90 mins by radioligand competition assay; conditions: Cell membrane
T6 sequence (whole entry): T3 sequence (P25099 whole entry)
Outline: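 A1 competition binding with [3H]CCPA, 0.5 nM. Membranes: CHO cells expressing human A1, or rat brain cortex. Membranes preincubated 20 min with adenosine deaminase (2 U/mL per mg protein). Incubation 90 min at rt in 50 mM Tris-HCl pH 7.4 with 2.5% final DMSO. Nonspecific binding defined by 10 µM 2-chloroadenosine. GF/B filtration, scintillation counting.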

Adenosine receptor A1 [8] = target: T7, Adenosine receptor A1 (Homo sapiens, UniProt P30542); experiment: Displacement of [3H]CCPA from human adenosine receptor A1 expressed in CHO cell membranes incubated for 90 mins by radioligand competition assay; design: species or system Cell membrane
T7 sequence (P30542 whole entry): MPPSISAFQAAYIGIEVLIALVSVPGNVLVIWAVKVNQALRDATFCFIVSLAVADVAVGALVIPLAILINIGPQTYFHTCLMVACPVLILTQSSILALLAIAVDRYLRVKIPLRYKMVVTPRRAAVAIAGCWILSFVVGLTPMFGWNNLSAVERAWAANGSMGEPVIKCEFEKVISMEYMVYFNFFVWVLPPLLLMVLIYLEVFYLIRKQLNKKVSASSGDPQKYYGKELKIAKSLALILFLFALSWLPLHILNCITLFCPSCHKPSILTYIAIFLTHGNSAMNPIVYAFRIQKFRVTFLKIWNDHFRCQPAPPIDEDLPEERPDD

Adenosine receptor A2a [9] = target: T5, Adenosine receptor A2a; experiment: Displacement of [3H]MSX2 from human adenosine receptor A2A expressed in HEK293 cell membranes incubated for 30 mins by radioligand competition assay; design: species or system Cell membrane
[10] = target: T8, Adenosine receptor A2b (Homo sapiens) (UniProt P29275); experiment: Displacement of [3H]PSB-603 from human adenosine receptor A2B expressed in CHO cell membranes at 0.1 uM incubated for 75 mins by radioligand competition assay relative to control; conditions: Cell membrane
T8 sequence (whole entry): T1 sequence (P29275 whole entry)
Outline: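 CHO membranes expressing human or rat A2B, [3H]PSB-603 0.3 nM. Nonspecific binding defined by 10 µM DPCPX. Preincubated 20 min with adenosine deaminase, then 75 min at rt in Tris-HCl pH 7.4 with 2.5% DMSO. Filters washed with ice-cold 50 mM Tris-HCl containing 0.1% BSA; scintillation counting.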

[11] = in the assay text read “at 1 uM” for “at 0.1 uM”

Row | Ki (Adenosine receptor A2b) [µM] | Ki (Adenosine receptor A3 [1]) [µM] | Ki (Adenosine receptor A2a [2]) [µM] | Ki (Adenosine receptor A1 [3]) [µM] | Ki (Adenosine receptor A3 [4]) [µM] | inhibition (Adenosine receptor A2a [5]; [11]) [%] | inhibition [6] [%] | inhibition [7] [%] | Ki (Adenosine receptor A1 [8]) [µM] | Ki (Adenosine receptor A2a [9]) [µM] | inhibition ([7]; filed as antagonist) [%] | inhibition [10] [%] | inhibition (Adenosine receptor A2a [5]; filed as antagonist, in the assay text read “1 uM” for “0.1 uM”) [%] | Compound
1 | > 0.1 | 0.0254 | > 1 | > 1 | 1.84 | 1 | 6 | 25 | > 1 | > 1 | – | – | – | Cc1ccc(-n2c(-c3sc(NC(=O)c4ccco4)nc3-c3ccccc3)nc3ccccc3c2=O)cc1
2 | > 0.1 | 0.00905 | > 1 | > 1 | 0.806 | – | 17 | – | > 1 | > 1 | 23 | – | – | Cc1ccc(-n2c(-c3sc(NC(=O)c4ccccc4)nc3-c3ccccc3)nc3ccccc3c2=O)cc1
3 | > 0.1 | 0.174 | > 1 | > 1 | – | 20 | 1 | – | > 1 | > 1 | 11 | – | – | COc1ccc(C(=O)Nc2nc(-c3ccccc3)c(-c3nc4ccccc4c(=O)n3-c3ccccc3)s2)cc1
4 | > 0.1 | 0.00463 | > 1 | > 1 | > 10 | 10 | 1 | 17 | > 1 | > 1 | – | – | – | COc1ccc(C(=O)Nc2nc(-c3ccccc3)c(-c3nc4ccccc4c(=O)n3-c3ccc(OC)cc3)s2)cc1
5 | > 0.1 | 0.129 | > 1 | > 1 | – | 5 | 33 | 26 | > 1 | > 1 | – | 1 | – | O=C(Nc1nc(-c2ccccc2)c(-c2nc3ccccc3c(=O)n2-c2ccccc2)s1)c1ccco1
6 | > 0.1 | 0.00645 | > 1 | > 1 | 0.973 | 11 | – | 25 | > 1 | > 1 | – | 30 | – | COc1ccc(-n2c(-c3sc(NC(=O)c4ccco4)nc3-c3ccccc3)nc3ccccc3c2=O)cc1
7 | > 0.1 | 0.00823 | > 1 | > 1 | 1.32 | 3 | 17 | – | > 1 | > 1 | 10 | – | – | COc1ccc(-n2c(-c3sc(NC(=O)c4ccccc4)nc3-c3ccccc3)nc3ccccc3c2=O)cc1

The remaining lines, values behind:

Row | Compound | Ki (Adenosine receptor A2b) [µM] | Ki (Adenosine receptor A3 [1]) [µM] | Ki (Adenosine receptor A2a [2]) [µM] | Ki (Adenosine receptor A1 [3]) [µM] | Ki (Adenosine receptor A3 [4]) [µM] | inhibition (Adenosine receptor A2a [5]; [11]) [%] | inhibition [6] [%] | inhibition [7] [%] | Ki (Adenosine receptor A1 [8]) [µM] | Ki (Adenosine receptor A2a [9]) [µM] | inhibition ([7]; filed as antagonist) [%] | inhibition [10] [%] | inhibition (Adenosine receptor A2a [5]; filed as antagonist, in the assay text read “1 uM” for “0.1 uM”) [%]
8 | CCCCn1c(=O)c2[nH]c(C34CC5CC(CC3C5)C4)nc2n(CCCO)c1=O | 0.187 | 2.3 | 0.552 | 0.000124 | 6.5 | – | – | – | – | – | – | – | –
9 | COc1cc(-c2nc(NC(C)=O)sc2-c2ccncc2)cc(OC)c1OC | 3.2 | – | – | – | – | – | – | – | – | – | – | – | –
10 | CC[C@@H]1CN2C(=O)N(C)c3nc(-c4cc(Cl)cc(Cl)c4Cl)[nH]c3C2=N1 | 30 | – | 6.04 | 0.805 | – | – | – | – | 1.7 | 2.7 | – | – | –
11 | CCCOC(=O)c1c(-c2ccccc2)nc(CC)c(C(=O)SCC)c1CCC | > 10 | – | – | – | – | – | – | – | > 10 | 3.66 | – | – | –
12 | O=C(Nc1nc(-c2ccccc2)c(-c2nc3ccccc3c(=O)n2-c2ccccc2)s1)c1ccccc1 | > 0.1 | 0.111 | > 1 | > 1 | – | – | 3 | – | > 1 | > 1 | 1 | – | –
13 | O=C(Nc1nc(-c2ccccc2)c(-c2ccccn2)s1)c1ccccc1 | > 0.1 | > 1 | 0.391 | 0.00347 | – | – | – | – | 0.0908 | 0.0836 | – | – | –
14 | COc1ccc(C(=O)Nc2nc(-c3ccccc3)c(C(=O)c3ccccc3)s2)cc1 | > 0.1 | 0.0254 | > 1 | 0.00147 | > 1 | – | 32 | – | 0.0367 | > 1 | – | 2 | 41
15 | Cn1c(=O)c2[nH]cnc2n(C)c1=O [THEOPHYLLINE] | – | – | – | – | > 100 | – | – | – | – | – | – | – | –
16 | CC[C@@H]1CN2C(=O)N(C)c3nc(-c4ccccc4)[nH]c3C2=N1 | 3.7 | – | – | – | > 10 | – | – | – | – | 0.108 | – | – | –
